Measurements of several laboratories.
Compare with care: the assays were run in different laboratories.
LRRK2: Leucine-rich repeat serine/threonine-protein kinase 2 (LRRK2, Homo sapiens, UniProt Q5S007)
LRRK2 G2019S: Leucine-rich repeat serine/threonine-protein kinase 2 (LRRK2, Homo sapiens, UniProt Q5S007, G2019S)

SMILES | target | test | endpoint | result
CC(=O)NC1CCN(c2ncnc3[nH]cc(-c4cccc(Cl)c4)c23)CC1 | LRRK2 | enzyme activity in cells, inhibitor | IC50 | 1100 nM
COc1cc(N2CCN(C)CC2)ccc1Nc1ncc2c(n1)N(C)c1ccccc1C(=O)N2 | LRRK2 | enzyme activity, inhibitor | IC50 | 70 nM
O=C(/C=C/c1ccc(O)c(O)c1)O[C@H](Cc1ccc(O)c(O)c1)C(=O)O | LRRK2 G2019S | enzyme activity, inhibitor, radiometric | IC50 | 496 nM
C[C@@H]1CN(c2cc(-c3nn(C)c4ccc(OC5(C)CC5)cc34)ncn2)C[C@H](C)O1 | LRRK2 | target engagement in cells, BRET | EC50 | > 50000 nM
COc1cc(N2CCN(C)CC2)ccc1Nc1ncc2c(n1)N(C)c1ccccc1C(=O)N2C | LRRK2 | enzyme activity, inhibitor | IC50 | 29 nM
CC(Cc1ccc(O)c(O)c1)C(C)Cc1ccc(O)c(O)c1 (stereo not drawn) | LRRK2 G2019S | enzyme activity, inhibitor, radiometric | IC50 | 210 nM
CN(C(=O)c1cnn2cccnc12)c1cc2c(cc1N1CCOCC1)C(=O)N(C[C@@H](F)C(C)(C)O)C2 | LRRK2 | target engagement in cells, BRET | EC50 | > 50000 nM
O=c1ccc2cc(O)c(O)cc2o1 | LRRK2 | enzyme activity, inhibitor, radiometric | IC50 | 1730 nM
Cc1cnc(-c2ccc(-c3ccc(NC(=O)Nc4c(F)cc(F)cc4F)cc3F)c3c2C(=O)NC3)[nH]1 | LRRK2 | binding, competition with immobilised ligand | Kd | 260 nM
